Bioassay records from PubChem BioAssay.
LANA DNA inh: inhibitors of KSHV LANA C-terminal domain DNA binding. MBP-C-LANA/FAM-LBS DNA binding, fluorescence polarization. inhibition, % at 9 µM. hit rate 0.078% among 340,000. AID 504423;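 active means highest replicate inhibition at or above 60% at 9 µM, even if other replicates fall short; inactive means all replicates below 60% inhibition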;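 further: 0% = neutral control wells and 100% = 4 µM acridine orange control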
CAL PDZ FP-1: inhibitors of human CAL PDZ peptide binding | purified CAL PDZ, TMR-peptide fluorescence polarization, 1 h | inhibition, % at 24.9 µM | AID 602252 | hit rate 0.92% among 300,000 | Q9HD26;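 active means mean inhibition of at least 30% with at least half of replicates also reaching 30%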;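 further: 0% = DMSO neutral control and 100% = excess unlabeled competitor peptide PRC23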
miR122 inh: inhibitors of miR-122 in Huh7 cells | hit rate 0.3% among 340,000 | Huh7 miR-122 Renilla luciferase sensor, 48 h; neutral wells = 0, positive control = 100 | activation (reporter increase), % at 12.5 µM;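 active means mean replicate activation score at least 90 and every replicate individually at or above 90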;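 further: higher luciferase means less miR-122 activity so hits act as miR-122 inhibitors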
Keap1 Nrf2 FP: inhibitors of human Keap1-Nrf2 protein-protein interaction. Q14145. Keap1 Kelch-Nrf2 peptide fluorescence polarization, 1536-well. inhibition, % at 9.4 µM. hit rate 0.15% among 340,000. AID 504523; in the data active means inhibition above about 12%;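 further: human Keap1 Kelch domain with fluorescein labeled Nrf2 9mer peptide probe; 0% = neutral control wells and 100% = peptide positive control; higher means more block of Keap1 binding to Nrf2 peptide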
Target sequence (Q14145 whole entry, looked up, the tested form may be a part): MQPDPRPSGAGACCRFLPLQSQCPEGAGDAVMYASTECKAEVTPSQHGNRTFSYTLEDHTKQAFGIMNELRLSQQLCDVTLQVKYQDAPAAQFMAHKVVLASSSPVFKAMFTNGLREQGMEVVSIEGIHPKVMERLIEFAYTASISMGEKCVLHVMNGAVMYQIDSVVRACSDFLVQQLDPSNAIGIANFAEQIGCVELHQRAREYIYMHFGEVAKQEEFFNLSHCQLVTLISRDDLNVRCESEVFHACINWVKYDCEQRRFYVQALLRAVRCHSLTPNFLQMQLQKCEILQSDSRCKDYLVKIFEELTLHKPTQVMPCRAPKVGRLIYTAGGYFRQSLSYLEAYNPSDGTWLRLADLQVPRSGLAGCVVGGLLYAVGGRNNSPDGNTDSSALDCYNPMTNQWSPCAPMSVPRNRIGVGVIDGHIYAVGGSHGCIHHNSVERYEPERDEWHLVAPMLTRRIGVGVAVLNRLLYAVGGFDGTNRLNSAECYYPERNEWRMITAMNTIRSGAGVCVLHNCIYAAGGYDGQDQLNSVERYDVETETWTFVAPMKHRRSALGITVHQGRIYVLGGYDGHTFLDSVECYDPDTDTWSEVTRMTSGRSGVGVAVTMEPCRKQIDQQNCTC
CAL PDZ FP-2: inhibitors of human CAL PDZ peptide binding | Q9HD26 | purified CAL PDZ, TMR-peptide fluorescence polarization, 1 h | inhibition, % at 20 µM | hit rate 0.02% among 330,000 | AID 504414;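 active means highest replicate inhibition of at least 40%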;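 further: plate controls were DMSO neutral control wells for no effect and unlabeled competitor peptide control wells for full effect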
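material = purified tagged CAL PDZ domain construct (CerCALP) | compound dosing = 20 µM, one dose | times = 1 h at RT | measured by = fluorescence polarization from S- and P-plane intensities, G-factor corrected | read-out = inhibition from polarization loss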
* = called active by the depositor; / = no result shown; + = active, no number; [ ] = remark or other dose. The list is not random: actives were taken first. Their share in the collection is about 1.1%.

SMILES	LANA DNA inh	CAL PDZ FP-1	miR122 inh	Keap1 Nrf2 FP	CAL PDZ FP-2
COc1ccc(NC(=O)c2ccc(CNS(=O)(=O)c3cccc(OC)c3)cc2)cc1	1	38*	0	2	-1
O=C(O)C(Cc1ccccc1)N1C(=O)/C(=C/C=C/c2ccco2)SC1=S (configuration not stated)	106*	-2	-12	26*	-1
CCCNC(=O)C[C@@H]1C[C@@H]2c3cc(NS(=O)(=O)c4ccc(F)cc4)ccc3O[C@@H]2[C@@H](CO)O1	/	/	-2[16.7 µM]	/	/
CCC(=O)Nc1ccc2c(c1)C(=O)N(C)[C@H]1CC[C@H](CC(=O)NCCCN(C)C)O[C@@H]1CO2	/	/	-2[16.7 µM]	/	/
O=C(Nc1ccccc1F)N[C@H]1CC[C@@H](CCNC(=O)C2CCCC2)O[C@H]1CO	/	/	-14[16.7 µM]	/	/
C[C@@H]1CN([C@@H](C)CO)S(=O)(=O)c2ccc(C#C[C@@H](C)O)cc2O[C@@H]1CN(C)CC1CCOCC1	/	/	3[16.7 µM]	/	/
C[C@H](NC(=O)C[C@H]1C[C@@H]2c3cc(NC(=O)NC4CCCC4)ccc3O[C@@H]2[C@@H](CO)O1)c1ccccc1	/	/	-3[16.7 µM]	/	/
Cc1ccc2nc(C)c(C)nc2c1N	3	2	113*	-25	-1
COc1ccc(-c2cc(C)no2)cc1S(=O)(=O)Nc1ccccc1	-2	-2	120*	2	-3
Nc1c(/C=C2/C=CC(=O)C(O)=C2)c(=O)nc2sc(CC(=O)N3CCCC3)nn12	109*	-4	-2	-5	-2
CCOC(=O)[C@H]1[C@H]2COc3ccccc3[C@@H]2N2C(=O)CN(Cc3ccc(C)cc3)C(=O)[C@@]12C	61*	-5	1	8	0
Cc1ccc(C(=O)NCCSc2ccccc2)cc1S(=O)(=O)Nc1ccccc1	-2	/	94*	6	-1
COC(=O)c1ccc(C2=NOC(C)(c3sc(-c4ccc(Cl)cc4)nc3C)C2)cc1 (configuration not stated)	0	0	/	-1	-1
Cc1noc(C)c1NC(=O)Nc1ccc2c(c1)C(=O)N([C@H](C)CO)C[C@H](C)[C@@H](CN(C)C(=O)Nc1ccccc1)OCCCC[C@@H](C)O2	/	/	10[16.7 µM]	/	/
CCOC(=O)C1=C(C)NC(C)=C(C(=O)OCC)C1c1ccc(Br)o1	1	179*	-3	-3	-2
COc1cccc(C2C3=C(CCCC3=O)Nc3[nH]n(-c4ccccc4)c(=O)c32)c1 (configuration not stated)	-2	/	21	0	0
CC(=O)Oc1ccc(N2C(=O)C3C(C2=O)C(C(=O)c2ccc(Cl)cc2)N2CCCC32)cc1 (configuration not stated)	9	27	/	-8	-3
C[C@@H]1CN([C@H](C)CO)C(=O)c2cc(C3=CCCCC3)cnc2O[C@H]1CN(C)C(=O)c1ccccn1	/	/	-11[16.7 µM]	/	/
COc1ccc(NC(=O)Nc2ccc3c(c2)[C@H]2C[C@H](CC(=O)N4CCc5ccccc5C4)O[C@@H](CO)[C@H]2O3)cc1	/	/	-5[16.7 µM]	/	/
O=C1CSC(c2ccc([N+](=O)[O-])cc2)N1CCN1CCCCC1 (configuration not stated)	1	44*	/	0	-1
C[C@H](CO)N1C[C@H](C)[C@H](CN(C)C(=O)Nc2ccc3c(c2)OCO3)Oc2c(NC(=O)c3cnccn3)cccc2C1=O	/	/	4[16.7 µM]	/	/
COc1ccc(CNc2nc3ccccc3n2C)c(OC)c1	0	-3	/	1	0
NS(=O)(=O)c1ccc(N=Nc2c(O)c(C(=O)O)cc3ccccc23)cc1	-1	-4	/	0	10
CCCNC(=O)C1CCC(CNS(=O)(=O)c2ccc3c(c2)CC(C)N3C(C)=O)CC1 (configuration not stated)	-1	82*	-4	-3	0
C=CCn1c(O)c(/C=C2\C=NN=C2c2ccccc2)sc1=S	1	52*	/	1	-1
SMILES	LANA DNA inh	CAL PDZ FP-1	miR122 inh	Keap1 Nrf2 FP	CAL PDZ FP-2
CN1C(=O)c2cc(NC(=O)c3cscn3)ccc2OC[C@H]2O[C@H](CC(=O)NCC3CC3)CC[C@@H]21	/	/	-8[16.7 µM]	/	/
CC(C)Nc1cc(C(C)(C)C)nc2c(-c3ccccc3)cnn12	0	133*	/	2	-1
O=C1C=C(O)c2c(O)cc(O)c(O)c2C1=O	117*	-1	-1	19*	0
O=C(Nc1ccccc1)c1cc([N+](=O)[O-])ccc1NC1CCCCC1	0	-5	123*	1	1
CN(C)S(=O)(=O)c1cccc(COc2ncnc3c(Cl)cc(Cl)cc23)c1	1	56*	-3	-2	0
Cc1ccc2cc3c(N)c(C(=O)N4CCOCC4)sc3nc2c1	3	53*	7	-4	0
CNC[C@@H]1OCCCC[C@H](C)Oc2ccc(NC(=O)Nc3c(C)noc3C)cc2C(=O)N([C@H](C)CO)C[C@H]1C	/	/	2[16.7 µM]	/	/
O=S(Cc1ccccc1)Cc1ccccc1	0	-1	-3	-3	0
C[C@H](CO)N1C[C@H](C)[C@@H](CN(C)C(=O)C2CCC2)Oc2cc(-c3ccc(F)cc3)ccc2S1(=O)=O	/	/	18[16.7 µM]	/	/
COc1cc(SC)ccc1C(=O)N1CCN(Cc2ccc3c(c2)OCO3)CC1	2	46*	-9	6	-1
Cc1ccc(S(=O)(=O)N(C)c2ccc(OC(C)C(=O)N3CCCC3)cc2)cc1C (configuration not stated)	1	6	/	0	0
C[C@H](CO)N1C[C@H](C)[C@H](CN(C)C(=O)NC2CCCCC2)Oc2ccc(N(C)C)cc2C1=O	/	/	-3[16.7 µM]	/	/
O=C(C[C@H]1CC[C@@H]2[C@H](COC[C@@H](O)CN2Cc2ccc3c(c2)OCO3)O1)Nc1ccccc1	/	/	4[16.7 µM]	/	/
CC(C)NC(=O)N[C@H]1CC[C@@H](CC(=O)N2CCCCC2)O[C@H]1CO	/	/	-3[16.7 µM]	/	/
COc1ccc(-c2nn(-c3ccccc3)cc2/C=C/C(=O)N2CCOCC2)cc1OC	0	53*	-7	-3	-1
CCOc1ccccc1N1CCN(C(=O)c2cc3ccccc3cc2OC)CC1	-1	3	130*	-5	0
Cc1ccc(NS(=O)(=O)c2cc(C(=O)NCc3ccncc3)ccc2C)cc1	1	-7	117*	0	-3
CN1C(=O)/C(=C/c2ccc(OC(=O)c3ccco3)cc2)SC1=S	-1	+	-5	-4	0
Cc1ccc(OCC(=O)Nc2c(C)ccc3nsnc23)cc1	1	52*	-1	2	0
C[C@@H]1CN([C@@H](C)CO)C(=O)c2cc(C#CC(C)(C)O)cnc2O[C@@H]1CN(C)Cc1ccccn1	/	/	0[16.7 µM]	/	/
C[C@H](CO)N1C[C@H](C)[C@@H](CN(C)C(=O)C2CCOCC2)Oc2ncc(C#CC3(O)CCCC3)cc2C1=O	/	/	-9[16.7 µM]	/	/
Cc1noc(C)c1S(=O)(=O)N(C)C[C@@H]1Oc2ccc(NC(=O)Nc3ccccc3)cc2CC(=O)N([C@H](C)CO)C[C@H]1C	/	/	1[16.7 µM]	/	/
O=C(NCc1nnc(SCC(=O)N2CCCC2)o1)c1c(F)cccc1Cl	-1	-4	4	-1	-3
